Test [1] has as its system HAPI. The test is described as follows: Antiinflammatory activity in rat HAPI cells assessed as inhibition of LPS-induced nitric oxide production at 50 uM treated 30 mins before LPS challenge measured after 24 hrs by Griess method. Type of test: functional, cell-based. The gist of the method: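 About 1.0 × 10⁵ HAPI cells per well were seeded in 1% FCS DMEM. The next day, compound (50 µM) was present 30 min before and during LPS (100 ng/mL) for 24 h. Medium nitrite was read by Griess kit. Data are fold induction vs untreated cells, mean SD, n = 3 or 4.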
On the technique in general: The Griess reaction detects nitrite, a stable product of nitric oxide.

Test [2] concerns HAPI. Briefly: Antiinflammatory activity in rat HAPI cells assessed as inhibition of LPS-induced iNOS mRNA expression at 50 uM treated 30 mins before LPS challenge measured after 6 hrs by RT-PCR analysis. The class given is functional, cell-based. The gist of the method: (§1)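 HAPI cells were seeded in 1% FCS DMEM and treated the next day. Compound (50 µM) was present 30 min before and during LPS (100 ng/mL) for 6 h. RT-PCR used GAPDH normalization. IFN-β ran 35 cycles with anneal at 54 °C; IL-1β ran 30 cycles with anneal at 58 °C. Data are % of LPS alone, mean SEM, n = 3.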

The subject of test [3] is HAPI. The test is described as follows: Inhibition of LPS-induced STAT1 phosphorylation in rat HAPI cell lysates at 50 uM treated 30 mins before LPS challenge measured after 3 hrs by immunoblot analysis.
For test [4], the system named is HAPI. The test is described as follows: Antiinflammatory activity in rat HAPI cells assessed as inhibition of LPS-induced IFN-R mRNA expression at 50 uM treated 30 mins before LPS challenge measured after 6 hrs by RT-PCR analysis. The class given is functional, cell-based. The gist of the method: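 Cells were seeded in 1% FCS DMEM and treated the next day. Compound (50 µM) was present 30 min before and during LPS (100 ng/mL) for 6 h. IFN-R RT-PCR ran 35 cycles with anneal at 55 °C and was normalized to GAPDH. Data are fold change vs untreated cells, mean SEM, n = 3.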

Test [5] concerns HAPI. The test is described as follows: Inhibition of LPS-induced p38 phosphorylation in rat HAPI cell lysates at 50 uM treated 30 mins before LPS challenge measured after 1 hr by immunoblot analysis. The class given is cell-based. An outline of the steps: (§2)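 Compound (50 µM) or vehicle was given 30 min before LPS (100 ng/mL) for 1 h. Whole-cell lysates were made in Tris pH 7.4 Triton buffer with phosphatase inhibitors. Lysate (40 µg) was run on SDS-PAGE and immunoblotted with phospho-specific and total MAPK antibodies (1:1,000), biotin secondary/ABC and chemiluminescence. Blots shown represent three experiments.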
For orientation: A western blot detects proteins with antibodies after separation by electrophoresis.

Test [6] relates to HAPI. The test is described as follows: Inhibition of LPS-induced ERK phosphorylation in rat HAPI cell lysates at 50 uM treated 30 mins before LPS challenge measured after 1 hr by immunoblot analysis. Type of test: cell-based. An outline of the steps:
as §2

In test [7] the test system is HAPI. Briefly: Antiinflammatory activity in rat HAPI cells assessed as inhibition of IFN-gamma-induced iNOS mRNA expression at 50 uM treated 30 mins before LPS challenge measured after 8 hrs by RT-PCR analysis. The class given is functional, cell-based. An outline of the steps: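 HAPI rat microglia were grown in DMEM with 10% heat-inactivated FCS at 37 °C. Compound (50 µM) was added 30 min before and kept during IFN-γ (100 ng/mL) for 8 h. Total RNA was taken for RT-PCR, gel densitometry and normalization to GAPDH. Data are % of IFN-γ alone, mean SEM, n = 3.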

The test system of test [8] is HAPI. Briefly: Inhibition of LPS-induced STAT1 nuclear translocation in rat HAPI cell nuclear extracts at 50 uM treated 30 mins before LPS challenge measured after 3 hrs by immunoblot analysis. The class given is cell-based. The gist of the method:
(§3)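 Compound (50 µM) or vehicle was given 30 min before LPS (100 ng/mL) for 3 h. Nuclear extracts were made by NP-40 lysis and 0.4 M NaCl HEPES pH 7.8 extraction. Extract (10 µg) was immunoblotted for NF-κB p65 or STAT1 (1:1,000), with ABC chemiluminescence detection. Blots shown represent three experiments.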

Test [9] has as its system HAPI. Briefly: Antiinflammatory activity in rat HAPI cells assessed as inhibition of LPS-induced IL1-beta mRNA expression at 50 uM treated 30 mins before LPS challenge measured after 6 hrs by RT-PCR analysis. Type of test: functional, cell-based. An outline of the steps:
as §1

Test [10] has as its system HAPI. Briefly: Inhibition of LPS-induced JNK phosphorylation in rat HAPI cell lysates at 50 uM treated 30 mins before LPS challenge measured after 1 hr by immunoblot analysis. The class given is cell-based. The gist of the method: as §2
Test [11] concerns HAPI. Briefly: Inhibition of LPS-induced NF-kappaB nuclear translocation in rat HAPI cell nuclear extracts at 50 uM treated 30 mins before LPS challenge measured after 3 hrs by immunoblot analysis. The class given is cell-based. An outline of the steps:
as §3

Seven compounds from ChEMBL document CHEMBL1817614, “Inhibitory effects of chalcone glycosides isolated from Brassica rapa L. 'hidabeni' and their synthetic derivatives on LPS-induced NO production in microglia” (Bioorg Med Chem, 2011) can be followed below.

The structures appear in SMILES notation. Activity calls are given as the source filed them. The calls are words filed in the database; no cut-off is given here.

On to `COc1ccc(/C=C/C(=O)c2ccc(O[C@@H]3O[C@H](CO)[C@@H](O)[C@H](O)[C@H]3O)c(OC)c2)cc1`, for which the inhibition entry in the test on HAPI [1], in the test on HAPI [2], in the test with HAPI [3], in the test on HAPI [7], with HAPI [8] and with HAPI [9] was “Active” in each case. The inhibition result with HAPI [4], in the test on HAPI [5], in the test with HAPI [6], in the test with HAPI [10] and with HAPI [11] was “inactive” throughout.
As to `COc1cc(C(C)=O)cc(OC)c1O[C@@H]1O[C@H](CO)[C@@H](O)[C@H](O)[C@H]1O`, the inhibition entry in the test with HAPI [2] was “Active”.
The same measure, in the same setting: to `CC1=CC(=O)CC(C)(C)[C@@]1(O)/C=C/[C@H](C)O[C@@H]1O[C@H](CO)[C@@H](O)[C@H](O)[C@H]1O` belongs “Active”.
On the same count and under the same terms, as for `CC(=O)c1ccc(O[C@@H]2O[C@H](CO)[C@@H](O)[C@H](O)[C@H]2O)cc1`, the entry is “Active”.
With `COc1cc(C(=O)/C=C/c2ccc(O)cc2)ccc1O[C@@H]1O[C@H](CO)[C@@H](O)[C@H](O)[C@H]1O`, the inhibition result with HAPI [1] and in the test with HAPI [2] was “Active” each time.
As to `COc1cc(C(=O)/C=C/c2ccc(O[C@@H]3O[C@H](CO)[C@@H](O)[C@H](O)[C@H]3O)cc2)ccc1O[C@@H]1O[C@H](CO)[C@@H](O)[C@H](O)[C@H]1O`, the inhibition entry in the test with HAPI [2] was “Active”.
Regarding `COc1cc(C(=O)/C=C/c2ccccc2)ccc1O[C@@H]1O[C@H](CO)[C@@H](O)[C@H](O)[C@H]1O`, the inhibition entry in the test on HAPI [1], in the test with HAPI [2] and in the test on HAPI [7] was “Active” throughout.
